Test results published in ChEMBL document CHEMBL1157267, “Polyphenolic constituents of Actaea racemosa” (J Nat Prod, 2006).

How the values were obtained:
Type in all cases: functional
MCF7 [1] = experiment: Stimulation of cell proliferation in human MCF7 cells assessed as cell viability at 14 uM after 4 days relative to control
Procedure, shortened: (§1)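 MCF-7 cells grown in DMEM with 10% FBS at 37 °C and 5% CO2. Before seeding they were passaged at least twice in phenol red-free DMEM with 2 mM L-glutamine and 5% charcoal-stripped serum, then washed twice with PBS. Cells were seeded at 2 × 10^4 per well, allowed 24 h to attach, then given fresh medium with compound. After 4 days attached viable cells were Coulter-counted relative to untreated cells.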

[2] = system: Radical scavenging activity; experiment: Antioxidant activity assessed as DPPH free radical scavenging activity
Procedure, shortened: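 DPPH free-radical scavenging assay run on purified isolates with 400 µM DPPH. IC50 (µM) reported as the concentration giving half-maximal radical scavenging.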

MCF7 [3] = experiment: Stimulation of cell proliferation in human MCF7 cells assessed as cell viability at 10 uM after 4 days relative to control; procedure, shortened: as §1
MCF7 [4] = experiment: Cytotoxicity against human MCF7 cells at 30 uM; details: read-out: GI; procedure, shortened: as §1
MCF7 [5] = experiment: Stimulation of cell proliferation in human MCF7 cells assessed as cell viability at 16.8 uM after 4 days relative to control; procedure, shortened: as §1
MCF7 [6] = experiment: Stimulation of cell proliferation in human MCF7 cells assessed as cell viability at 3.7 nM after 4 days relative to control; procedure, shortened: as §1

SMILES | IC50 [2] | also measured
O=C1OCC(O)(C(=O)c2ccc(O)c(O)c2)/C1=C\c1ccc(O)c(O)c1 (stereo unspecified) [ACTAEALACTONE] | 26 µM | fold change (FC) (MCF7 [1]): 1.24
O=C1OC[C@H](Cc2cccc(O)c2)[C@H]1Cc1cccc(O)c1 [ENTEROLACTONE] | – | fold change (FC) (MCF7 [5]): 1.84
C[C@]12CC[C@@H]3c4ccc(O)cc4CC[C@H]3[C@@H]1CC[C@@H]2O [ESTRADIOL] | – | fold change (FC) (MCF7 [6]): 3.6
O=C(O)c1cc(O)c(O)c(O)c1 [GALLIC ACID] | 29.9 µM | –

Second part, led by results:

IC50 [2] | SMILES | also measured
12 µM | COc1cc(/C=C/C(=O)O[C@H](C(=O)O)[C@](O)(Cc2ccc(O)c(O)c2)C(=O)O)ccc1O [CIMICIFUGIC ACID A] | –
21 µM | COc1ccc(/C=C/C(=O)O[C@H](C(=O)O)[C@](O)(Cc2ccc(O)c(O)c2)C(=O)O)cc1O [CIMICIFUGIC ACID B] | –
37 µM | COc1ccc(/C=C/C(=O)O[C@H](C(=O)O)[C@](O)(Cc2ccc(O)c(O)c2)C(=O)O)cc1OC [CIMICIFUGIC ACID G] | fold change (FC) (MCF7 [3]): 1.14; inhibition of growth at 30 µM (MCF7 [4]): 32%
23 µM | O=C(/C=C/c1ccc(O)c(O)c1)O[C@H](C(=O)O)[C@](O)(Cc1ccc(O)c(O)c1)C(=O)O [FUKINOLIC ACID] | –
